Data on nine molecules can be found in ChEMBL document CHEMBL1126595, “Studies directed toward the design of orally active renin inhibitors. 2. Development of the efficacious, bioavailable renin inhibitor (2S)-2-benzyl-3- [[(1-methylpiperazin-4-yl)sulfonyl]propionyl]-3-thiazol-4-yl-L-alanine amide of (2S,3R,4S)-2-amino-1-cyclohexyl-3,4-dihydroxy-6-methylheptane …” (J Med Chem, 1993).

Data set [1] is described as follows: Peak concentration was determined in systemic circulation after intraduodenal dose of 10 mg/kg in ferret. The format is ADME, organism-based, Mustela putorius furo. Also noted: dose 10 mg/kg, route intraduodenal. The conditions noted are these: in vivo, read-out: Activity. An outline of the steps:
(§1)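 Intraduodenal 10 mg/kg to anesthetized rats or ferrets. Compound dissolved in ethanol with 110 mol % HCl, then diluted in aqueous hydroxypropyl methylcellulose to 25% ethanol (10 mg/mL). Plasma sampled id rat 15, 30, 60, 120 min; id ferret 5, 15, 30, 60, 120, 180 min. Drug measured by renin inhibition assay or HPLC. AUC in ng h/mL. Bioavailability is relative to iv 1.0 mg/kg (rat) or 0.3 mg/kg (ferret).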

Data set [2] is described as follows: Hypotension peak is percentage change from predose baseline pressure observed after intraduodenal dose of 10 mg/kg in monkey. Also noted: dose 10 mg/kg, route intraduodenal. As to conditions: simiiformes, in vivo, other. The format is ADME, organism-based. In a few lines:
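Anesthetized, salt-depleted cynomolgus monkeys given 10 mg/kg intraduodenally. Mean arterial pressure followed for up to 5 h. Peak fall expressed as % change from predose baseline. Difference from baseline significant if P < 0.05. Mean ± SEM.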

Data set [3] in a line: Bioavailability in the systemic circulation after 10 minutes was determined after intraduodenal dose of 15 mg/kg in rat by renin inhibition assay. The format is ADME, organism-based. The conditions noted are these: plasma (systemic circulation), read-out: Plasma level.
The nature of data set [4]: Bioavailability in ferret (dose 10 mg/kg i.d.). The format is ADME, organism-based, Mustela putorius furo. The conditions noted are these: in vivo. An outline of the steps:
as §1

Data set [5] is described as follows: Peak concentration was determined in systemic circulation after intraduodenal dose of 10 mg/kg in rat. The format is ADME, organism-based. Also noted: dose 10 mg/kg, route intraduodenal. The conditions noted are these: in vivo, read-out: Activity. An outline of the steps: as §1
Data set [6] can be described thus: Peak concentration was determined in systemic circulation after intraduodenal dose of 10 mg/kg in monkey. The format is ADME, organism-based. Also noted: dose 10 mg/kg, route intraduodenal. The conditions noted are these: simiiformes, in vivo, read-out: Activity. An outline of the steps:
(§2)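 Anesthetized, salt-depleted cynomolgus monkeys dosed intraduodenally at 10 mg/kg in HCl salt/ethanol–hydroxypropyl methylcellulose vehicle (25% ethanol). Systemic and portal plasma drug levels measured by renin inhibition assay. AUC in ng h/mL. Bioavailability compared against an iv dose of 0.3 mg/kg or 1.0 mg/kg, the latter taken from earlier work. Mean ± SEM.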

The nature of data set [7]: Bioavailability was determined after intraduodenal dose of 10 mg/kg in monkey (compared to 1 mg/kg intravenous dose). The format is ADME, organism-based. The conditions noted are these: simiiformes, in vivo, read-out: Bioavailabiility. An outline of the steps: as §2
Data set [8] in a line: Integrated area under the plasma drug level-time curve was determined in systemic circulation after intraduodenal dose of 10 mg/kg in rat. The format is ADME, organism-based. Also noted: dose 10 mg/kg, route intraduodenal. An outline of the steps:
as §1

Data set [9] can be described thus: Partition coefficient in the octanol/water phase at pH 7.4. The format is physicochemical. In a few lines: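 log P measured by octanol/water partition at pH 7.4.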
A short description of data set [10]: Integrated area under the plasma drug level-time curve was determined in systemic circulation after intraduodenal dose of 10 mg/kg in monkey. Also noted: dose 10 mg/kg, route intraduodenal. The format is ADME, organism-based. As to conditions: simiiformes. An outline of the steps: as §2
The nature of data set [11]: Bioavailability in rat (dose 10 mg/kg i.d.). The format is ADME, organism-based. The conditions noted are these: in vivo. In a few lines: as §1
Data set [12] can be described thus: Peak concentration was determined in portal circulation after intraduodenal dose of 10 mg/kg in monkey. The format is ADME, organism-based. Also noted: dose 10 mg/kg, route intraduodenal. The conditions noted are these: simiiformes, in vivo, read-out: Activity. In a few lines:
as §2

Data set [13] can be described thus: Integrated area under the plasma drug level-time curve was determined in portal circulation after intraduodenal dose of 10 mg/kg in monkey. The format is ADME, organism-based. Also noted: dose 10 mg/kg, route intraduodenal. As to conditions: simiiformes. In a few lines: as §2
The nature of data set [14]: Integrated area under the plasma drug level-time curve was determined in systemic circulation after intraduodenal dose of 10 mg/kg in ferret. The format is ADME, organism-based, Mustela putorius furo. Also noted: dose 10 mg/kg, route intraduodenal. An outline of the steps: as §1
Data set [15] in a line: Bioavailability in the systemic circulation after 30 minutes was determined after intraduodenal dose of 10 mg/kg in rat by renin inhibition assay. The format is ADME, organism-based. The conditions noted are these: plasma (systemic circulation), read-out: Plasma level. An outline of the steps:
(§3)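 Screening model in anesthetized rats given 10 mg/kg intraduodenally. Formulation was ethanol stock with 110 mol % HCl, diluted with aqueous hydroxypropyl methylcellulose to 25% ethanol. Systemic and portal blood drawn at 10 and 30 min in the same animals. Drug level (ng/mL) measured by HPLC or renin inhibition assay. Mean ± SEM, n = 3 unless noted.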

The target in another data set is T1, Renin (Homo sapiens, UniProt P00797).
T1 sequence (P00797 whole entry): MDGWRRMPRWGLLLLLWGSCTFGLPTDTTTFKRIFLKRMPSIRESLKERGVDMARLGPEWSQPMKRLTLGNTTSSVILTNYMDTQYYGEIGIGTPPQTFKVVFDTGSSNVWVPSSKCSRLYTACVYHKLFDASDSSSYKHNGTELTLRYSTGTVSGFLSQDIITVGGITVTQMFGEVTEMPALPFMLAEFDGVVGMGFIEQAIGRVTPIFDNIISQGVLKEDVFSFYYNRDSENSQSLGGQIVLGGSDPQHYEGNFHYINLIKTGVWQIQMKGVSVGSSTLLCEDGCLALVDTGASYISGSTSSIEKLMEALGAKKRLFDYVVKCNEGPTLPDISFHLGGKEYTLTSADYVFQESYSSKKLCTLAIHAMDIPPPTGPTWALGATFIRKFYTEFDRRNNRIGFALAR
The data set can be described thus: Inhibitory concentration against human plasma renin at pH 7.4. The format is cell-free.

The nature of data set [16]: Solubility at pH 7.4. As to conditions: buffer. The format is physicochemical.
The nature of data set [17]: Bioavailability in the systemic circulation after 30 minutes was determined after intraduodenal dose of 10 mg/kg in rat by HPLC method. The format is ADME, organism-based. The conditions noted are these: plasma (systemic circulation), read-out: Plasma level. In a few lines: as §3
The nature of data set [18]: Bioavailability in the portal circulation after 30 minutes was determined after intraduodenal dose of 10 mg/kg in rat by HPLC method. The format is ADME, organism-based. The conditions noted are these: plasma (portal circulation), read-out: Plasma level. An outline of the steps:
as §3

The nature of data set [19]: Bioavailability in the systemic circulation after 10 minutes was determined after intraduodenal dose of 10 mg/kg in rat by HPLC method. The format is ADME, organism-based. The conditions noted are these: plasma (systemic circulation), read-out: Plasma level. An outline of the steps:
as §3

Data set [20] can be described thus: Bioavailability in the portal circulation after 10 minutes was determined after intraduodenal dose of 10 mg/kg in rat by HPLC method. The format is ADME, organism-based. The conditions noted are these: plasma (portal circulation), read-out: Plasma level. In a few lines: as §3
A short description of data set [21]: Bioavailability in the systemic circulation after 10 minutes was determined after intraduodenal dose of 10 mg/kg in rat by renin inhibition assay. The format is ADME, organism-based. As to conditions: plasma (systemic circulation), read-out: Plasma level. An outline of the steps:
as §3

The nature of data set [22]: Bioavailability in the portal circulation after 10 minutes was determined after intraduodenal dose of 10 mg/kg in rat by renin inhibition assay. The format is ADME, organism-based. As to conditions: plasma (portal circulation), read-out: Plasma level. In a few lines:
as §3

The nature of data set [23]: Bioavailability in the portal circulation after 30 minutes was determined after intraduodenal dose of 10 mg/kg in rat by renin inhibition assay. As to conditions: plasma (portal circulation), read-out: Plasma level. The format is ADME, organism-based. An outline of the steps:
as §3

Converted amounts (≈) assume the structure as drawn. A value given as a limit tells only on which side of the number the result lay.

For `CC(C)C[C@H](O)[C@H](O)[C@H](CC1CCCCC1)NC(=O)[C@H](Cc1cscn1)NC(=O)[C@H](Cc1ccccc1)CS(=O)(=O)N1CCN(C)CC1` [ZANKIREN], the Cmax in data set [1] was 940 ng/mL; in [5] it was 470 ng/mL; in data set [6], 130 ng/mL; in data set [12], 2400 ng/mL. The same molecule registered a Change in [2] of 37%. In addition, the concentration at 10 min in data set [3] was 280 ng/mL. Besides, the figures for the bioavailability in data set [4], in [7] and in data set [11] were 82%, 5.1% and 23%, respectively. Further, the AUC was determined as 620 ng·h/mL in [8], 340 ng·h/mL in data set [10], 3800 ng·h/mL in data set [13] and 1500 ng·h/mL in data set [14]. In [9], this molecule yielded a logD of 4.57. For the same molecule, the concentration at 0.5 h in data set [15] was determined as 440 ng/mL.

`CC(C)C[C@H](O)[C@H](O)[C@H](CC1CCCCC1)NC(=O)[C@H](Cc1cscn1)NC(=O)[C@H](Cc1ccccc1)CS(=O)(=O)N(C)CCc1ccccn1`: half-maximal inhibition on Renin (IC50) required 1.8 nM. Besides, the logD in data set [9] was > 4.5.

Molecule `CC(C)C[C@H](O)[C@H](O)[C@H](CC1CCCCC1)NC(=O)[C@H](Cc1cscn1)NC(=O)[C@@H](CC(=O)NCCc1ccccn1)Cc1ccccc1` came in with an IC50 at Renin of 37 nM.

Take `CC(C)C[C@H](O)[C@H](O)[C@H](CC1CCCCC1)NC(=O)[C@H](Cc1cscn1)NC(=O)[C@@H](CC(=O)N(C)CCN1CCOCC1)Cc1ccccc1`: the Cmax in data set [1] is 860 ng/mL. This molecule also returned a bioavailability in data set [4] of 85%. Further, the IC50 at Renin turned out to be 4.1 nM. In data set [9], this molecule registered a logD of 4.15. Besides, the AUC in data set [14] is 1200 ng·h/mL. Also, in data set [15], the concentration at 0.5 h turned out to be 570 ng/mL.

In turn, `CC(C)C[C@H](O)[C@H](O)[C@H](CC1CCCCC1)NC(=O)[C@H](Cc1cscn1)NC(=O)[C@@H](CC(=O)N(C)CCc1c[nH]c2ccccc12)Cc1ccccc1` yielded an IC50 against Renin of 33 nM.

In turn, `CC(C)C[C@H](O)[C@H](O)[C@H](CC1CCCCC1)NC(=O)[C@H](Cc1cscn1)NC(=O)[C@@H](CC(=O)N(C)CCn1ccnc1)Cc1ccccc1` returned a solubility in [16] of 120 µg/mL (≈ 173 µM). Also, the concentration at 0.5 h turned out to be 190 ng/mL in data set [17] and 810 ng/mL in data set [18]. This molecule also displayed an IC50 against Renin of 1.3 nM. This molecule showed a logD in data set [9] of 4.01. Besides, the concentration at 10 min worked out at 57 ng/mL in [19] and 400 ng/mL in data set [20].

`CC(C)C[C@H](O)[C@H](O)[C@H](CC1CCCCC1)NC(=O)[C@H](Cc1cscn1)NC(=O)[C@H](Cc1ccccc1)CS(=O)(=O)C(C)(C)C`: the concentration at 10 min in data set [21] came out at 22 ng/mL; in data set [22], 830 ng/mL. The figures for the concentration at 0.5 h in data set [23] and in data set [15] were 500 ng/mL and 29 ng/mL, respectively. For the same molecule, the log distribution coefficient (logD) in data set [9] was > 4.2.

Molecule `CC(C)C[C@H](O)[C@H](O)[C@H](CC1CCCCC1)NC(=O)[C@H](Cn1ccnc1)NC(=O)[C@@H](CC(=O)N(C)CCc1ccccn1)Cc1ccccc1` returned an IC50 on Renin of 14 nM.

Consider `CC(C)C[C@H](O)[C@H](O)[C@H](CC1CCCCC1)NC(=O)[C@H](Cc1cscn1)NC(=O)[C@H](Cc1ccccc1)CS(=O)(=O)C1CN(C)C1`, for which the Cmax in data set [1] amounted to 790 ng/mL; in [5], 850 ng/mL. In addition, the concentration at 0.5 h came to 550 ng/mL in data set [17] and 1900 ng/mL in [18]. The bioavailability in [4] and in [11] was 80% in each case. This molecule also yielded an IC50 at Renin of 3.9 nM. In addition, the results for the AUC in data set [8] and in data set [14] were 1300 ng·h/mL and 2000 ng·h/mL, respectively. In [9], the logD is 3.89. The concentration at 10 min in [19] stood at 510 ng/mL; in data set [20], 1800 ng/mL.
